Values after ≈ are worked out from the molar mass of the structure shown. Active and inactive are the calls of the source. The rule behind the calls is not given here.
How the values were obtained:
HOP-92 = assay: Cytotoxicity against human HOP92 cells assessed as growth inhibition at 10 uM after 48 hrs by sulphorhodamine B assay; assay type: functional; conditions: HOP-92, 48 h, read-out: GI
Procedure, shortened: (§1)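 NCI-60 one-dose screen per the NCI Drug Evaluation Branch protocol. Cells given a single 10 µM concentration with 48 h continuous exposure. Growth estimated by sulphorhodamine B protein assay. Result expressed as percentage growth inhibition relative to untreated growth.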

NCI-H23 = assay: Cytotoxicity against human NCI-H23 cells assessed as growth inhibition at 10 uM after 48 hrs by sulphorhodamine B assay; assay type: functional; conditions: NCI-H23, 48 h, read-out: GI; procedure, shortened: as §1
[1] = Cytotoxicity against human EKVX cells assessed as growth inhibition at 10 uM after 48 hrs by sulphorhodamine B assay; assay type: functional; conditions: read-out: GI; procedure, shortened: as §1
A549 = assay: Cytotoxicity against human A549 cells assessed as growth inhibition at 10 uM after 48 hrs by sulphorhodamine B assay; assay type: functional; conditions: A549, 48 h, read-out: GI; procedure, shortened: as §1
[2] = Displacement of methyl green from DNA (unknown origin) after 24 hrs
Procedure, shortened: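 DNA-methyl green complex was stirred in 0.05 M Tris-HCl pH 7.5 with 7.5 mmol MgSO4 at 37 °C for 24 h. Compound was dried down from EtOH in tubes and the DNA-methyl green solution added. A630 was read initially and after 24 h dark incubation at room temperature, corrected and normalized to untreated complex. IC50 is the concentration giving a 50% absorbance decrease; mean ± SD, n = 6.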

[3] = Binding affinity to DNA (unknown origin) at 5 mg/mL by RP-TLC plate analysis
Procedure, shortened: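 Reversed-phase C18 TLC plates pre-developed in methanol/water 8:2. Compound spotted at origin (5 mg/mL in methanol), then DNA (1 mg/mL in water/methanol 8:2) applied at the same spot. Plates developed in the same eluent; DNA located by anisaldehyde spray (blue). Ethidium bromide as positive control.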

NCI/ADR-RES = assay: Cytotoxicity against human NCI/ADR-RES cells assessed as growth inhibition at 10 uM after 48 hrs by sulphorhodamine B assay; assay type: functional; conditions: read-out: GI; procedure, shortened: as §1
SNB-75 = assay: Cytotoxicity against human SNB75 cells assessed as growth inhibition at 10 uM after 48 hrs by sulphorhodamine B assay; assay type: functional; conditions: SNB-75, 48 h, read-out: GI; procedure, shortened: as §1
U-251 = assay: Cytotoxicity against human U251 cells assessed as growth inhibition at 10 uM after 48 hrs by sulphorhodamine B assay; assay type: functional; conditions: U-251, 48 h, read-out: GI; procedure, shortened: as §1
SNB-19 = assay: Cytotoxicity against human SNB19 cells assessed as growth inhibition at 10 uM after 48 hrs by sulphorhodamine B assay; assay type: functional; conditions: SNB-19, 48 h, read-out: GI; procedure, shortened: as §1
SF-295 = assay: Cytotoxicity against human SF295 cells assessed as growth inhibition at 10 uM after 48 hrs by sulphorhodamine B assay; assay type: functional; conditions: SF-295, 48 h, read-out: GI; procedure, shortened: as §1
DU-145 = assay: Cytotoxicity against human DU145 cells assessed as growth inhibition at 10 uM after 48 hrs by sulphorhodamine B assay; assay type: functional; conditions: DU-145, 48 h, read-out: GI; procedure, shortened: as §1
SF-268 = assay: Cytotoxicity against human SF268 cells assessed as growth inhibition at 10 uM after 48 hrs by sulphorhodamine B assay; assay type: functional; conditions: SF-268, 48 h, read-out: GI; procedure, shortened: as §1
PC-3 = assay: Cytotoxicity against human PC3 cells assessed as growth inhibition at 10 uM after 48 hrs by sulphorhodamine B assay; assay type: functional; conditions: PC-3, 48 h, read-out: GI; procedure, shortened: as §1
UACC-62 = assay: Cytotoxicity against human UACC62 cells assessed as growth inhibition at 10 uM after 48 hrs by sulphorhodamine B assay; assay type: functional; conditions: UACC-62, 48 h, read-out: GI; procedure, shortened: as §1
SK-MEL-2 = assay: Cytotoxicity against human SK-MEL-2 cells assessed as growth inhibition at 10 uM after 48 hrs by sulphorhodamine B assay; assay type: functional; conditions: SK-MEL-2, 48 h, read-out: GI; procedure, shortened: as §1
SK-MEL-5 = assay: Cytotoxicity against human SK-MEL-5 cells assessed as growth inhibition at 10 uM after 48 hrs by sulphorhodamine B assay; assay type: functional; conditions: SK-MEL-5, 48 h, read-out: GI; procedure, shortened: as §1
M14 = assay: Cytotoxicity against human M14 cells assessed as growth inhibition at 10 uM after 48 hrs by sulphorhodamine B assay; assay type: functional; conditions: M14, 48 h, read-out: GI; procedure, shortened: as §1
LOX IMVI = assay: Cytotoxicity against human LOXIMVI cells assessed as growth inhibition at 10 uM after 48 hrs by sulphorhodamine B assay; assay type: functional; conditions: read-out: GI; procedure, shortened: as §1
UO-31 = assay: Cytotoxicity against human UO31 cells assessed as growth inhibition at 10 uM after 48 hrs by sulphorhodamine B assay; assay type: functional; conditions: UO-31, 48 h, read-out: GI; procedure, shortened: as §1
CAKI-1 = assay: Cytotoxicity against human Caki1 cells assessed as growth inhibition at 10 uM after 48 hrs by sulphorhodamine B assay; assay type: functional; conditions: CAKI-1, 48 h, read-out: GI; procedure, shortened: as §1
RXF 393 = assay: Cytotoxicity against human RXF393 cells assessed as growth inhibition at 10 uM after 48 hrs by sulphorhodamine B assay; assay type: functional; conditions: RXF 393, 48 h, read-out: GI; procedure, shortened: as §1
ACHN = assay: Cytotoxicity against human ACHN cells assessed as growth inhibition at 10 uM after 48 hrs by sulphorhodamine B assay; assay type: functional; conditions: read-out: GI; procedure, shortened: as §1
SR = assay: Cytotoxicity against human SR cells assessed as growth inhibition at 10 uM after 48 hrs by sulphorhodamine B assay; assay type: functional; conditions: read-out: GI; procedure, shortened: as §1
A498 = assay: Cytotoxicity against human A498 cells assessed as growth inhibition at 10 uM after 48 hrs by sulphorhodamine B assay; assay type: functional; conditions: A498, 48 h, read-out: GI; procedure, shortened: as §1
RPMI-8226 = assay: Cytotoxicity against human RPMI8226 cells assessed as growth inhibition at 10 uM after 48 hrs by sulphorhodamine B assay; assay type: functional; conditions: RPMI-8226, 48 h, read-out: GI; procedure, shortened: as §1
MOLT-4 = assay: Cytotoxicity against human MOLT4 cells assessed as growth inhibition at 10 uM after 48 hrs by sulphorhodamine B assay; assay type: functional; conditions: MOLT-4, 48 h, read-out: GI; procedure, shortened: as §1
K562 = assay: Cytotoxicity against human K562 cells assessed as growth inhibition at 10 uM after 48 hrs by sulphorhodamine B assay; assay type: functional; conditions: K562, 48 h, read-out: GI; procedure, shortened: as §1
HL-60(TB) = assay: Cytotoxicity against human HL-60(TB) cells assessed as growth inhibition at 10 uM after 48 hrs by sulphorhodamine B assay; assay type: functional; conditions: HL-60, 48 h, read-out: GI
Procedure, shortened: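 NCI-60 one-dose primary screen run to the Drug Evaluation Branch protocol. Cells are exposed to a single 10 µM concentration for 48 h continuously, and growth is read by SRB protein assay. Data are reported as percent growth of treated cells, expressed as % growth inhibition.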

SK-OV-3 = assay: Cytotoxicity against human SKOV3 cells assessed as growth inhibition at 10 uM after 48 hrs by sulphorhodamine B assay; assay type: functional; conditions: SK-OV-3, 48 h, read-out: GI; procedure, shortened: as §1
CCRF-CEM = assay: Cytotoxicity against human CCRF-CEM cells assessed as growth inhibition at 10 uM after 48 hrs by sulphorhodamine B assay; assay type: functional; conditions: read-out: GI; procedure, shortened: as §1
OVCAR-5 = assay: Cytotoxicity against human OVCAR5 cells assessed as growth inhibition at 10 uM after 48 hrs by sulphorhodamine B assay; assay type: functional; conditions: OVCAR-5, 48 h, read-out: GI; procedure, shortened: as §1
OVCAR-4 = assay: Cytotoxicity against human OVCAR4 cells assessed as growth inhibition at 10 uM after 48 hrs by sulphorhodamine B assay; assay type: functional; conditions: OVCAR-4, 48 h, read-out: GI; procedure, shortened: as §1
IGROV-1 = assay: Cytotoxicity against human IGROV1 cells assessed as growth inhibition at 10 uM after 48 hrs by sulphorhodamine B assay; assay type: functional; conditions: IGROV-1, 48 h, read-out: GI; procedure, shortened: as §1
T47D = assay: Cytotoxicity against human T47D cells assessed as growth inhibition at 10 uM after 48 hrs by sulphorhodamine B assay; assay type: functional; conditions: read-out: GI; procedure, shortened: as §1
Hs-578T = assay: Cytotoxicity against human Hs578T cells assessed as growth inhibition at 10 uM after 48 hrs by sulphorhodamine B assay; assay type: functional; conditions: read-out: GI; procedure, shortened: as §1
NCI-H522 = assay: Cytotoxicity against human NCI-H522 cells assessed as growth inhibition at 10 uM after 48 hrs by sulphorhodamine B assay; assay type: functional; conditions: NCI-H522, 48 h, read-out: GI; procedure, shortened: as §1
HT-29 = assay: Cytotoxicity against human HT-29 cells assessed as growth inhibition at 10 uM after 48 hrs by sulphorhodamine B assay; assay type: functional; conditions: HT-29, 48 h, read-out: GI; procedure, shortened: as §1
MCF7 = assay: Cytotoxicity against human MCF7 cells assessed as growth inhibition at 10 uM after 48 hrs by sulphorhodamine B assay; assay type: functional; conditions: MCF7, 48 h, read-out: GI; procedure, shortened: as §1
MDA-MB-435 = assay: Cytotoxicity against human MDA-MB-435 cells assessed as growth inhibition at 10 uM after 48 hrs by sulphorhodamine B assay; assay type: functional; conditions: MDA-MB-435, 48 h, read-out: GI; procedure, shortened: as §1
HCT-15 = assay: Cytotoxicity against human HCT15 cells assessed as growth inhibition at 10 uM after 48 hrs by sulphorhodamine B assay; assay type: functional; conditions: HCT-15, 48 h, read-out: GI; procedure, shortened: as §1
HCT-116 = assay: Cytotoxicity against human HCT116 cells assessed as growth inhibition at 10 uM after 48 hrs by sulphorhodamine B assay; assay type: functional; conditions: HCT-116, 48 h, read-out: GI; procedure, shortened: as §1

Compound: CC1CCCc2c1nc1[nH]c(=S)n(-c3ccccc3)c(=N)c1c2-c1ccc(Cl)cc1 (configuration not stated)
- inhibition of growth at 10 µM (HOP-92): 26.2%
- inhibition of growth at 10 µM (NCI-H23): 11.5%
- inhibition of growth at 10 µM [1]: 31%
- inhibition of growth at 10 µM (A549): 18.9%
- IC50 [2]: 0.097 µg/mL (≈ 0.224 µM)
- Activity [3]: Active
- inhibition of growth at 10 µM (NCI/ADR-RES): 11.4%
- inhibition of growth at 10 µM (SNB-75): 13.9%
- inhibition of growth at 10 µM (U-251): 15.2%
- inhibition of growth at 10 µM (SNB-19): < 10%
- inhibition of growth at 10 µM (SF-295): 12.8%
- inhibition of growth at 10 µM (DU-145): 13%
- inhibition of growth at 10 µM (SF-268): < 10%
- inhibition of growth at 10 µM (PC-3): 21%
- inhibition of growth at 10 µM (UACC-62): 25.3%
- inhibition of growth at 10 µM (SK-MEL-2): 11.3%
- inhibition of growth at 10 µM (SK-MEL-5): 12%
- inhibition of growth at 10 µM (M14): 17.3%
- inhibition of growth at 10 µM (LOX IMVI): 13.1%
- inhibition of growth at 10 µM (UO-31): 44.4%
- inhibition of growth at 10 µM (CAKI-1): < 10%
- inhibition of growth at 10 µM (RXF 393): 17.8%
- inhibition of growth at 10 µM (ACHN): 11.3%
- inhibition of growth at 10 µM (SR): < 10%
- inhibition of growth at 10 µM (A498): 25.2%
- inhibition of growth at 10 µM (RPMI-8226): 66%
- inhibition of growth at 10 µM (MOLT-4): 40%
- inhibition of growth at 10 µM (K562): 28.5%
- inhibition of growth at 10 µM (HL-60(TB)): 24.2%
- inhibition of growth at 10 µM (SK-OV-3): 10.4%
- inhibition of growth at 10 µM (CCRF-CEM): 20.7%
- inhibition of growth at 10 µM (OVCAR-5): 14.3%
- inhibition of growth at 10 µM (OVCAR-4): 14.5%
- inhibition of growth at 10 µM (IGROV-1): 33.3%
- inhibition of growth at 10 µM (T47D): 50%
- inhibition of growth at 10 µM (Hs-578T): < 10%
- inhibition of growth at 10 µM (NCI-H522): 31%
- inhibition of growth at 10 µM (HT-29): < 10%
- inhibition of growth at 10 µM (MCF7): < 10%
- inhibition of growth at 10 µM (MDA-MB-435): < 10%
- inhibition of growth at 10 µM (HCT-15): 10%
- inhibition of growth at 10 µM (HCT-116): 34%

From ChEMBL document CHEMBL2375313, “Synthesis, in vitro antitumor evaluation and DNA-binding study of novel tetrahydroquinolines and some derived tricyclic and tetracyclic ring systems” (Eur J Med Chem, 2013)
